Consider 3 molecules from ChEMBL document CHEMBL4350999, “Enhanced tumor retention of NTSR1-targeted agents by employing a hydrophilic cysteine cathepsin inhibitor” (Eur J Med Chem, 2019).

The structures appear in SMILES notation. The source made the active and inactive calls. No cut-off for these calls is given here.

Series [1] in a line: Drug uptake in heart of SCID mouse xenografted with human HT-29 cells at 0.37 MBq/mouse, iv measured at 4 hrs using 177Lu labelled compound by gamma counter analysis. Format: ADME, organism-based. Conditions: in vivo. In outline:
(§1)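 Female SCID mice (5 weeks) bore s.c. flank xenografts of HT-29 cells (5 × 10^6 in Matrigel), used at about 80 mm3 (two weeks) and randomized. Each mouse received 10 μCi (0.37 MBq) of HPLC-purified 177Lu-conjugate via tail vein. Tissues were excised, weighed and gamma-counted, expressed as %ID/g; mean ± SD, n = 5.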

Series [2] in a line: Drug uptake in liver of SCID mouse xenografted with human HT-29 cells at 0.37 MBq/mouse, iv measured at 4 hrs using 177Lu labelled compound by gamma counter analysis. It counts as ADME, organism-based. Conditions: in vivo. The gist of the method: as §1
The nature of series [3]: Drug uptake in stomach of SCID mouse xenografted with human HT-29 cells at 0.37 MBq/mouse, iv measured at 4 hrs using 177Lu labelled compound by gamma counter analysis. It counts as ADME, organism-based. Conditions: in vivo. The gist of the method: (§2)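 Female SCID mice (5 weeks old) received s.c. flank HT-29 cells (5 × 10^6 in Matrigel). At ~80 mm3, two weeks later, mice were randomized and given 10 μCi (0.37 MBq) of purified 177Lu conjugate i.v. by tail vein. Mice were killed at 4, 24 or 72 h. Tissues were weighed and gamma counted as %ID/g, mean ± SD, n = 5. Tumor-to-tissue ratios were calculated.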
On the technique in general: Xenograft models place foreign cells or tissue in a host animal.

A short description of series [4]: Drug uptake in small intestine of SCID mouse xenografted with human HT-29 cells at 0.37 MBq/mouse, iv measured at 4 hrs using 177Lu labelled compound by gamma counter analysis. It counts as ADME, organism-based. Conditions: in vivo. The gist of the method:
as §1

Series [5] can be described thus: Drug uptake in large intestine of SCID mouse xenografted with human HT-29 cells at 0.37 MBq/mouse, iv measured at 4 hrs using 177Lu labelled compound by gamma counter analysis. Format: ADME, organism-based. The settings on record: in vivo. The gist of the method: as §1
Series [6] can be described thus: Drug uptake in muscle of SCID mouse xenografted with human HT-29 cells at 0.37 MBq/mouse, iv measured at 4 hrs using 177Lu labelled compound by gamma counter analysis. It counts as ADME, organism-based, Muscle tissue. Conditions: in vivo. In outline: as §1
Series [7] is described as follows: Drug uptake in bone of SCID mouse xenografted with human HT-29 cells at 0.37 MBq/mouse, iv measured at 4 hrs using 177Lu labelled compound by gamma counter analysis. It counts as ADME, organism-based, Bone element. The settings on record: in vivo. The gist of the method: as §1
A short description of series [8]: Drug uptake in pancreas of SCID mouse xenografted with human HT-29 cells at 0.37 MBq/mouse, iv measured at 24 hrs using 177Lu labelled compound by gamma counter analysis. It counts as ADME, organism-based. The settings on record: in vivo. The gist of the method: as §1
Series [9] in a line: Drug uptake in liver of SCID mouse xenografted with human HT-29 cells at 0.37 MBq/mouse, iv measured at 24 hrs using 177Lu labelled compound by gamma counter analysis. Format: ADME, organism-based. Conditions: in vivo. In outline:
as §1

Series [10] in a line: Drug uptake in stomach of SCID mouse xenografted with human HT-29 cells at 0.37 MBq/mouse, iv measured at 24 hrs using 177Lu labelled compound by gamma counter analysis. It counts as ADME, organism-based. The settings on record: in vivo. In outline:
as §2

A short description of series [11]: Drug uptake in spleen of SCID mouse xenografted with human HT-29 cells at 0.37 MBq/mouse, iv measured at 24 hrs using 177Lu labelled compound by gamma counter analysis. Format: ADME, organism-based. The settings on record: in vivo. In outline:
as §2

Series [12] is described as follows: Drug uptake in kidney of SCID mouse xenografted with human HT-29 cells at 0.37 MBq/mouse, iv measured at 24 hrs using 177Lu labelled compound by gamma counter analysis. The settings on record: in vivo. Format: ADME, organism-based. The gist of the method:
as §1

Series [13] is described as follows: Drug excretion in SCID mouse xenografted with human HT-29 cells at 0.37 MBq/mouse, iv measured at 24 hrs using 177Lu labelled compound by gamma counter analysis. Format: ADME, organism-based. The settings on record: in vivo. In outline:
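Female SCID mice bearing s.c. flank HT-29 xenografts (5 × 10^6 cells in Matrigel, ~80 mm3). Given 10 μCi (0.37 MBq) 177Lu conjugate i.v. by tail vein; groups sacrificed at 4, 24, 72 h. Tissues weighed and gamma-counted as %ID/g, excretion as %ID; n = 5, mean ± SD. Blocking arms: colchicine 1 mg/kg i.p. beforehand, or D-lysine 40 mg/kg co-injected.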

Series [14] is described as follows: Drug uptake in stomach of SCID mouse xenografted with human HT-29 cells at 0.37 MBq/mouse, iv measured at 72 hrs using 177Lu labelled compound by gamma counter analysis. Format: ADME, organism-based. Conditions: in vivo. In outline:
as §2

A short description of series [15]: Drug uptake in spleen of SCID mouse xenografted with human HT-29 cells at 0.37 MBq/mouse, iv measured at 72 hrs using 177Lu labelled compound by gamma counter analysis. Format: ADME, organism-based. Conditions: in vivo. The gist of the method:
as §2

Series [16] can be described thus: Drug uptake in bone of SCID mouse xenografted with human HT-29 cells at 0.37 MBq/mouse, iv measured at 72 hrs using 177Lu labelled compound by gamma counter analysis. It counts as ADME, organism-based, Bone element. Conditions: in vivo. The gist of the method:
as §1

Series [17] in a line: Octanol-PBS buffer distribution coefficient, log D of 177Lu labelled compound at pH 7.4 by radiometric analysis. Format: physicochemical. The gist of the method: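 177Lu conjugate partitioned between 1-octanol and PBS pH 7.4. 100 μL aliquots from each layer were gamma counted, and LogD7.4 was calculated from the counts.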
The target in another series is Cathepsin B (Homo sapiens, UniProt P07858). Briefly: Binding affinity to cathepsin B in human HT-29 cells assessed as intracellular adduct formation at 0.74 MBq incubated for 4 hrs using 177Lu labelled compound by SDS-PAGE analysis. Further details: dose or concentration left out as unconfirmed. It counts as cell-based. The gist of the method: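 HT-29 cells (1 × 10^6/well) incubated 4 h at 37 °C with 177Lu conjugate (20 μCi, 0.74 MBq) in 1 mL medium, with or without E-64 (10 μM) or NTSR1 peptide N1 (20 μM). Cells washed and refed; at set times cells pooled, RIPA-lysed with protease inhibitor. Lysates heated 85 °C 2 min, run on 16% tris-glycine SDS-PAGE, and phosphor autoradiography taken after 72 h exposure.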

A short description of series [18]: Drug uptake in membrane of human HT-29 cells measured after 240 mins using 177Lu labelled compound by gamma counter method relative to control. The settings on record: ht-29, 4 h. It counts as ADME, cell-based. In outline:
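HT-29 cells (~1 × 10^6 in 1 mL medium) were incubated with 177Lu-conjugate (100,000 cpm) at 37 °C and sampled at 15–240 min. After medium washes, surface-bound activity was stripped with pH 2.8 glycine-HCl/NaCl buffer, and the internalized fraction was taken from the 1% SDS lysate. Fractions were gamma-counted as % of total added activity; mean ± SD, n = 3.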

Series [19] in a line: Drug uptake in heart of SCID mouse xenografted with human HT-29 cells at 0.37 MBq/mouse, iv measured at 72 hrs using 177Lu labelled compound by gamma counter analysis. Format: ADME, organism-based. The settings on record: in vivo. In outline:
as §1

The nature of series [20]: Drug internalization in human HT-29 cells assessed as efflux percentage measured at 24 hrs using 177Lu labelled compound by gamma counter method relative to control. Format: ADME, cell-based. The settings on record: ht-29, 24 h. The gist of the method:
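HT-29 cells (~1 × 10^6) loaded 2 h at 37 °C with 177Lu conjugate (100,000 cpm), washed, then given fresh medium. Medium collected and replaced at 1, 2, 4, 8, 24 h and gamma-counted; cells lysed in 10% SDS at 24 h. Efflux expressed as % of total internalized activity (effluxed + cell-retained); n = 3.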

The nature of series [21]: Ratio of drug uptake in SCID mouse xenograted with human HT-29 cells assessed as tumour retention to drug uptake in spleen of SCID mouse xenografted with human HT-29 cells measured after 24 hrs using 177Lu labelled compound. It counts as ADME, tissue-based, Tumor/Spleen. The gist of the method: as §2
Series [22] is described as follows: Ratio of drug uptake in SCID mouse xenograted with human HT-29 cells assessed as tumour retention to drug uptake in muscle of SCID mouse xenografted with human HT-29 cells measured after 24 hrs using 177Lu labelled compound. Format: ADME, tissue-based, Tumor/Muscle. In outline:
as §2

`Cc1cc(O)cc(C)c1C[C@H](NC(=O)[C@@H]1CCCN1C(=O)[C@H](CCCNC(=N)N)NC(=O)[C@H](CCCNC(=N)N)N(C)C(=O)[C@@H]1CCCN1C(=O)[C@H](CCCCN)NC(=O)[C@@H](CO)NC(=O)[C@@H](CO)NC(=O)[C@@H](CO)NC(=O)[C@H](Cc1cn(CCNC(=O)[C@H](CCCNC(=N)N)NC(=O)[C@H](CC(C)C)NC(=O)CCC(=O)O)nn1)NC(=O)CN1CCN(CC(=O)O)CCN(CC(=O)O)CCN(CC(=O)O)CC1)C(=O)N[C@H](C(=O)N[C@@H](CC(C)C)C(=O)O)C(C)(C)C`: the Drug uptake is recorded as 0.13 % ID/g in series [1]; 0.42 % ID/g in [2]; 0.27 % ID/g in [3]; 2.9 % ID/g in [4]; 1 % ID/g in series [5]; 0.04 % ID/g in series [6]. In addition, the Drug uptake in series [7] was determined as 0.18 % ID/g; in series [8], 0.11 % ID/g; in [9], 0.4 % ID/g; in series [10], 0.15 % ID/g; in series [11], 1.6 % ID/g; in series [12], 39 % ID/g. Also, the Drug uptake is recorded as 0.08 % ID/g in series [14], 0.8 % ID/g in series [15], 0.12 % ID/g in [16] and “Not Active” in series [18]. Besides, the Drug excretion in series [13] is 84.7 %ID. In series [17], the pH-dependent lipophilicity (logD) is -3.51. For the same molecule, the outcome on Cathepsin B was inactive.

For `Cc1cc(O)cc(C)c1C[C@H](NC(=O)[C@@H]1CCCN1C(=O)[C@H](CCCNC(=N)N)NC(=O)[C@H](CCCNC(=N)N)N(C)C(=O)[C@@H]1CCCN1C(=O)[C@H](CCCCN)NC(=O)[C@@H](CO)NC(=O)[C@@H](CO)NC(=O)[C@@H](CO)NC(=O)[C@H](Cc1cn(CC(=O)N[C@H](CO)C(=O)N[C@H](CO)C(=O)N[C@H](CO)C(=O)NCC(=O)NCCCC[C@H](NC(=O)[C@H](Cc2ccccc2)NC(=O)OCc2ccccc2)C(=O)NCCc2ccccc2)nn1)NC(=O)CN1CCN(CC(=O)O)CCN(CC(=O)O)CCN(CC(=O)O)CC1)C(=O)N[C@H](C(=O)N[C@@H](CC(C)C)C(=O)O)C(C)(C)C`, the Drug uptake in series [1] is recorded as 1.1 % ID/g; in series [2], 9.2 % ID/g; in series [3] it was 1.6 % ID/g; in [4], 7.6 % ID/g; in series [5] it was 4 % ID/g; in [6], 0.44 % ID/g. Moreover, the Drug uptake in [7] came out at 2.6 % ID/g; in series [8] it was 0.77 % ID/g; in series [9] it was 8.3 % ID/g; in series [10] it was 0.9 % ID/g; in [11], 18 % ID/g; in series [12], 55 % ID/g. Also, the Drug uptake in series [19] was found to be 0.27 % ID/g; in [14], 0.51 % ID/g; in [15], 18 % ID/g; in series [16], 1 % ID/g. The molecule further yielded a Drug excretion in series [13] of 56 %ID.

As to `Cc1cc(C)c(C(=O)OCC(=O)[C@H](CCCCNC(=O)CNC(=O)[C@@H](CO)NC(=O)[C@@H](CO)NC(=O)[C@@H](CO)NC(=O)Cn2cc(C[C@H](NC(=O)CN3CCN(CC(=O)O)CCN(CC(=O)O)CCN(CC(=O)O)CC3)C(=O)N[C@H](CO)C(=O)N[C@H](CO)C(=O)N[C@H](CO)C(=O)N[C@@H](CCCCN)C(=O)N3CCC[C@H]3C(=O)N(C)[C@@H](CCCNC(=N)N)C(=O)N[C@@H](CCCNC(=N)N)C(=O)N3CCC[C@H]3C(=O)N[C@@H](Cc3c(C)cc(O)cc3C)C(=O)N[C@H](C(=O)N[C@@H](CC(C)C)C(=O)O)C(C)(C)C)nn2)NC(=O)[C@H](Cc2ccccc2)NC(=O)OCc2ccccc2)c(C)c1`, the Drug uptake in [20] is listed as 39%; in [1], 1.4 % ID/g; in [2] it was 38.6 % ID/g; in series [3] it was 1.7 % ID/g; in [4], 6.1 % ID/g; in series [5] it was 2.9 % ID/g. For the same molecule, the Drug uptake in series [6] amounted to 0.53 % ID/g; in series [7] it was 1.6 % ID/g; in series [8], 0.6 % ID/g; in [9], 26 % ID/g; in series [10] it was 0.9 % ID/g; in [11], 17 % ID/g. For the same molecule, the Drug uptake in series [12] came out at 62 % ID/g; in series [19] it was 0.4 % ID/g; in series [14] it was 0.8 % ID/g; in [15], 17 % ID/g; in series [16], 1.1 % ID/g; in series [18], 2%. Moreover, in [13], the Drug excretion worked out at 35 %ID. Also, in series [17], the logD is -1.95. Also, the Ratio came to 0.7 in series [21] and 30 in series [22].

Broadly, the logD is lipophilicity at a set pH, counting ionised and neutral species.
